# Laboratory results from ChEMBL document CHEMBL1156295, “In vitro and in vivo photocytotoxicity of boron dipyrromethene derivatives for photodynamic therapy” (J Med Chem, 2010).
# Active and inactive are the calls of the source. The rule behind the calls is not given here.
# Tests used:
# [1] = system: HSC-2; assay: Induction of apoptosis in human HSC2 cells irradiated with 4.1 J/cm^2 broad spectrum light assessed as viable cells at 0.5 uM after 24 hrs of irradiation by annexin V-FITC staining; type: functional; details: HSC-2, light or radiation study, read-out: Activity
# How it was run: (§1)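 HSC-2 cells at 50% confluency in dishes, treated 2 h, then irradiated (4.1 J/cm2 broad spectrum) or kept dark. At intervals, floating and trypsinized cells pooled, washed in cold PBS, resuspended at 1 × 10^6 cells/mL in binding buffer. Stained 15 min in the dark at room temperature with annexin V-FITC and propidium iodide. 1 × 10^4 cells read by flow cytometry (FL1, FL3).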
# [2] = system: HSC-2; assay: Cell cycle arrest in human HSC2 cells irradiated with 4.1 J/cm^2 broad spectrum light assessed as accumulation at G1 phase at 0.25 uM after 8 hrs by flow cytometry relative to control; type: functional
# How it was run: (§2)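 HSC-2 cells given compound for 2 h, then irradiated with broad-spectrum light (or kept dark). Floating plus trypsinized adherent cells collected at set times after irradiation. Fixed in 70% ice-cold ethanol overnight at 4 °C, then stained 30 min with 20 μg/mL RNase A and 1 μM SYTOX Green. 1 × 10^4 cells read by flow cytometry (488 nm laser, FL1 530/30).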
# [3] = system: HSC-2; assay: Induction of apoptosis in human HSC2 cells irradiated with 4.1 J/cm^2 broad spectrum light assessed as apoptotic cells at 0.5 uM after 16 hrs of irradiation by annexin V-FITC staining; type: functional; how it was run: as §1
# [4] = system: HSC-2; assay: Cell cycle arrest in human HSC2 cells irradiated with 4.1 J/cm^2 broad spectrum light assessed as accumulation at sub-G1 phase at 0.25 uM after 6 hrs by flow cytometry relative to control; type: functional; how it was run: as §2
# [5] = system: HSC-2; assay: Cell cycle arrest in human HSC2 cells irradiated with 4.1 J/cm^2 broad spectrum light assessed as accumulation at sub-G1 phase at 0.25 uM after 12 hrs by flow cytometry relative to control; type: functional; how it was run: as §2
# [6] = system: HSC-2; assay: Induction of apoptosis in human HSC2 cells irradiated with 4.1 J/cm^2 broad spectrum light assessed as viable cells at 0.5 uM after 4 hrs of irradiation by annexin V-FITC staining; type: functional; details: HSC-2, light or radiation study, read-out: Activity; how it was run: as §1
# [7] = system: HL-60; assay: Phototoxicity against human HL60 cells irradiated with 4.1 J/cm^2 broad spectrum light treated 2 hrs before irradiation measured after 24 hrs by MTT assay; type: functional, cell-based; details: HL-60, light or radiation study
# How it was run: (§3)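 HL60 at 15000 cells/well; HSC-2 and HK1 at 3000 cells/well, adhered overnight; phenol-red-free medium with 10% FBS. Compound tested at 0.001–100.0 μM from DMSO stock; controls 0.01% DMSO. After 2 h, irradiated with broad-spectrum light at 6.8 mW/cm2, or dark. After 24 h, MTT 4 h at 37 °C, formazan in DMSO, A570. Three determinations, mean ± SD.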
# [8] = system: HSC-2; assay: Induction of apoptosis in human HSC2 cells irradiated with 4.1 J/cm^2 broad spectrum light assessed as viable cells at 0.5 uM after 16 hrs of irradiation by annexin V-FITC staining; type: functional; details: HSC-2, light or radiation study, read-out: Activity; how it was run: as §1
# [9] = system: HSC-2; assay: Cell cycle arrest in human HSC2 cells irradiated with 4.1 J/cm^2 broad spectrum light assessed as accumulation at G2/M phase at 0.25 uM after 2 hrs by flow cytometry relative to control; type: functional; how it was run: as §2
# [10] = Cellular uptake in human HSC2 cells assessed as intracellular localization in to lysosome labeled with lyso-tracker DND22 dye at 100 nM by spinning disk confocal microscopy; type: ADME, cell-based; details: hsc-2, 0.1 µM
# How it was run: (§4)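 HSC-2 cells grown on glass coverslips, co-incubated at room temperature for 15–30 min with compound plus probe: ER-Tracker 100 nM, LysoTracker 500 nM or Rh123 100 nM. Rinsed in PBS. XY sections at 0.2 μm imaged; excitation 330–385 nm for ER/Lyso probes, 460–490 nm for Rh123, 520–550 nm for photosensitizer.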
# [11] = system: HSC-2; assay: Induction of apoptosis in human HSC2 cells irradiated with 4.1 J/cm^2 broad spectrum light assessed as apoptotic cells at 0.5 uM after 12 hrs of irradiation by annexin V-FITC staining; type: functional; how it was run: as §1
# [12] = system: HSC-2; assay: Cell cycle arrest in human HSC2 cells irradiated with 4.1 J/cm^2 broad spectrum light assessed as accumulation at G2/M phase at 0.25 uM after 8 hrs by flow cytometry relative to control; type: functional; how it was run: as §2
# [13] = system: HSC-2; assay: Induction of apoptosis in human HSC2 cells irradiated with 4.1 J/cm^2 broad spectrum light assessed as apoptotic cells at 0.5 uM after 24 hrs of irradiation by annexin V-FITC staining; type: functional; how it was run: as §1
# [14] = system: HSC-2; assay: Cell cycle arrest in human HSC2 cells irradiated with 4.1 J/cm^2 broad spectrum light assessed as accumulation at sub-G1 phase at 0.25 uM after 4 hrs by flow cytometry relative to control; type: functional; how it was run: as §2
# [15] = system: HSC-2; assay: Induction of apoptosis in human HSC2 cells irradiated with 4.1 J/cm^2 broad spectrum light assessed as viable cells at 0.5 uM after 12 hrs of irradiation by annexin V-FITC staining; type: functional; details: HSC-2, light or radiation study, read-out: Activity; how it was run: as §1
# [16] = system: HSC-2; assay: Induction of apoptosis in human HSC2 cells irradiated with 4.1 J/cm^2 broad spectrum light assessed as apoptotic cells at 0.5 uM after 4 hrs of irradiation by annexin V-FITC staining; type: functional; how it was run: as §1
# [17] = organism: Gallus gallus; assay: Antiangiogenic activity against chicken chorioallantoic membrane irradiated with 20 to 40 J/cm^2 assessed as induction of vascular occlusion at 3.5 to 7 nmol/embryo; type: functional, tissue-based
# How it was run: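 Fertilized chicken eggs incubated at 37 °C, 65% humidity. On EDD-9, single iv bolus into the main CAM vessel in cremophor EL 5%, EtOH 5% in saline. One minute later, a 0.02 cm2 site with 5–100 μm vessels irradiated at 510–560 nm, 40 mW/cm2 (or left dark). After 24 h, FITC-dextran/Indian ink angiography and damage scoring per Lange et al.; at least 10 embryos, mean ± SEM.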
# [18] = system: HSC-2; assay: Cell cycle arrest in human HSC2 cells irradiated with 4.1 J/cm^2 broad spectrum light assessed as accumulation at sub-G1 phase at 0.25 uM after 2 hrs by flow cytometry relative to control; type: functional; how it was run: as §2
# [19] = Cytotoxicity against human HK1 cells after 24 hrs by MTT assay; type: functional, cell-based; details: HK-1, 24 h; how it was run: as §3
# [20] = system: HSC-2; assay: Cell cycle arrest in human HSC2 cells irradiated with 4.1 J/cm^2 broad spectrum light assessed as accumulation at G1 phase at 0.25 uM after 6 hrs by flow cytometry relative to control; type: functional; how it was run: as §2
# [21] = Cellular uptake in human HSC2 cells assessed as intracellular localization in to nuclear membrane at 100 nM by spinning disk confocal microscopy; type: ADME, cell-based; details: hsc-2, 0.1 µM; how it was run: as §4
# [22] = system: HSC-2; assay: Cell cycle arrest in human HSC2 cells irradiated with 4.1 J/cm^2 broad spectrum light assessed as accumulation at G1 phase at 0.25 uM after 2 hrs by flow cytometry relative to control; type: functional; how it was run: as §2
# [23] = system: HL-60; assay: Cytotoxicity against human HL60 cells after 24 hrs by MTT assay; type: functional, cell-based; details: HL-60, 24 h; how it was run: as §3
# [24] = system: HSC-2; assay: Cell cycle arrest in human HSC2 cells in dark assessed as accumulation at sub-G1 phase at 0.25 uM after 12 hrs by flow cytometry relative to control; type: functional; how it was run: as §2
# [25] = system: HSC-2; assay: Phototoxicity against human HSC2 cells irradiated with 4.1 J/cm^2 broad spectrum light treated 2 hrs before irradiation measured after 24 hrs by MTT assay; type: functional, cell-based; details: HSC-2, light or radiation study; how it was run: as §3
smiles,measurement,setting,value
CC1=C(I)C(C)=[N+]2C1=C(CCC(=O)O)c1c(C)c(I)c(C)n1[B-]2(F)F,viability at 0.5 µM,[1],10.1%
same,Activity,[2],30.3%
same,Activity,[3],47.4%
same,Activity,[4],3.9%
same,Activity,[5],10.6%
same,viability at 0.5 µM,[6],91.3%
same,IC50,[7],45 nM
same,viability at 0.5 µM,[8],52.6%
same,Activity,[9],39.8%
same,Drug uptake,[10],Active
same,Activity,[11],20.7%
same,Activity,[12],48.8%
same,Activity,[13],89.9%
same,Activity,[14],3.7%
same,viability at 0.5 µM,[15],79.3%
same,Activity,[16],8.7%
same,Activity,[17],Active
same,Activity,[18],3.7%
same,IC50,[19],55800 nM
same,Activity,[20],26.4%
same,Activity,[21],Not Active
same,Activity,[22],46.3%
same,IC50,[23],> 100000 nM
same,Activity,[24],3.8%
same,IC50,[25],100 nM
